A short description of test [1]: Inhibition of tubulin polymerization assessed as blockade of microtubule assembly.
Test [2] has as its system K562. Briefly: Cytotoxicity against human K562 cells after 72 hrs. The following applies: K562, 72 h. It is filed as functional, cell-based. The essentials: (§1)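 Human K562 (chronic myelogenous leukemia) or MDA-MB231 (breast cancer) cells exposed to compound for 72 h; IC50 taken as concentration reducing cell growth by 50%, averaged over three experiments.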
A short description of test [3]: Cytotoxicity against human H1299 cells after 72 hrs. The format is functional, cell-based. The following applies: NCI-H1299, 72 h. The procedure, abridged:
(§2)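 Human tumour cell lines (H1299 non-small-cell lung carcinoma, HCT116 colon carcinoma) were exposed to the test drug for 72 h. IC50 is the concentration that reduced cell growth by 50%, taken as the average of three experiments.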

Test [4] concerns MDA-MB-231. Briefly: Cytotoxicity against human MDA-MB-231 cells after 72 hrs. It is filed as functional, cell-based. The following applies: MDA-MB-231, 72 h. The essentials: as §1
Test [5] has as its system HCT-116. Briefly: Cytotoxicity against human HCT116 cells after 72 hrs. The following applies: HCT-116, 72 h. The format is functional, cell-based. The procedure, abridged:
as §2

Test [6] deals with K562. Briefly: Cell cycle arrest in human K562 cells assessed as increase in G2/M phase accumulation after 24 hrs. The format is functional, cell-based. The procedure, abridged:
(§3)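 K562 leukemia cells cultured 24 h with increasing concentrations of test agent; DNA content measured by propidium iodide staining and flow cytometry to give cell-cycle phase distribution (G1, S, G2/M).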

Test [7] deals with K562. The experiment in a line: Cell cycle arrest in human K562 cells assessed as decrease in S phase accumulation after 24 hrs. It is filed as functional, cell-based. The essentials: as §3
In test [8] the test system is K562. Briefly: Cell cycle arrest in human K562 cells assessed as decrease in G1 phase accumulation after 24 hrs. The format is functional, cell-based. The essentials:
as §3

Test [9] relates to Colon 26. The experiment in a line: Ratio of IC50 of drug to IC50 for combretastatin CA-4 against mouse Colon 26 cells. The format is functional.
The subject of test [10] is P388. Briefly: Cytotoxicity against mouse P388 cells. The format is functional. The following applies: read-out: ED50 (the source's name).
The test system of test [11] is NCI-H460. The experiment in a line: Ratio of IC50 of drug to IC50 for combretastatin CA-4 against human H460 cells. It is filed as functional.
The test system of test [12] is NCI-H460. The experiment in a line: Cytotoxicity against human H460 cells. The format is functional, cell-based.
Test [13] deals with HCT-116. The experiment in a line: Ratio of IC50 of drug to IC50 for combretastatin CA-4 against human HCT116 cells. It is filed as functional.
The nature of test [14]: Cytotoxicity against human NCI60 cells. The format is functional.

Molecules are shown by their SMILES. Activity calls are given as the source filed them. No cut-off for these calls is given here.

On to `C=C(c1cc(OC)c(OC)c(OC)c1)c1ccc(OC)c(O)c1O`, for which the IC50 (in general, the point on the concentration scale where inhibition reaches its midpoint) was 2100 nM in test [1] (read-out: IC50); 750 nM in [2]; 2000 nM in test [3]; 820 nM in [4]; 850 nM in test [5].
For `C=C(c1ccc(OC)c(O)c1)c1cc(OC)c(OC)c(OC)c1`, the Activity entry in test [6] is “Dose-dependent effect”. In addition, the IC50 in [1] (read-out: IC50) was found to be 2200 nM; in test [2], 5 nM; in [3], 5 nM; in test [4] it was 4 nM; in test [5], 2.5 nM. The result in test [7] and in [8] was Active.
In the case of `COc1ccc(/C=C(/C#N)c2cc(OC)c(OC)c(OC)c2)cc1O`, the “Ratio IC50” value in test [9] turned out to be 1.3.
For `COc1ccc(/C=C\c2cc(O)c(OC)c(OC)c2)cc1O`, in test [10], the EC50 worked out at 26 nM.
`C=C(c1ccc(OC)c(OC)c1)c1cc(O)c(OC)c(OC)c1`: the IC50 result was “Not Active” in test [1]; 3100 nM in test [2]; 5000 nM in [3]; 3000 nM in [4]; 2800 nM in [5].
For `COc1ccc(C(=O)c2cc(OC)c(OC)c(OC)c2)cc1O` [PHENSTATIN], the half-maximal inhibitory concentration (IC50) in test [1] (read-out: IC50) is 2000 nM; in test [2] it was 41 nM; in test [3], 21 nM; in test [4] it was 28 nM; in test [5] it was 33 nM.
Regarding `COc1ccc(/C=C\c2cc(O)c(OC)c(OC)c2)cc1OC`, the EC50 in [10] is 900 nM.
For `COc1ccc(/C(F)=C(/F)c2cc(OC)c(OC)c(OC)c2)cc1O`, the “Ratio IC50” value in test [11] is 1.6. In test [12], the outcome was Active.
Consider `COc1ccc(/C(=C/C#N)c2cc(OC)c(OC)c(OC)c2)cc1O` (mixture of isomers), for which the values for the concentration for half-maximal inhibition (IC50) in test [1] (read-out: IC50) and in test [5] were 4300 nM and 3 nM, respectively. In addition, in [13], the “Ratio IC50” value is recorded as 1.3.
Consider `COc1ccc(/C=C\c2cc(OC)c3c(c2)OCO3)cc1O` [Combretastatin A-2], for which, in test [14], the GI50 (in general, the concentration that inhibits growth by half) stood at 31.6 nM.
As for `COc1ccc(/C=C\c2cc(OC)c(OC)c(OC)c2)cc1O` [COMBRETASTATIN A4], the IC50 was 3.6 nM in [2], 5 nM in test [3], 3 nM in test [4] and 2.3 nM in [5]. The molecule also came in with a GI50 in [14] of 3.2 nM.
As for `C=C(c1ccc(OC)c(O)c1)c1cc(O)c(OC)c(OC)c1`, the concentration for half-maximal inhibition (IC50) in [1] (read-out: IC50) turned out to be 5000 nM; in test [2], 52 nM; in [3] it was 25 nM; in [4], 8 nM; in test [5] it was 34 nM.
As for `COc1ccc(C(=C(F)F)c2cc(OC)c(OC)c(OC)c2)cc1O`, the 50% inhibitory concentration (IC50) in [1] (read-out: IC50) came to 2500 nM. In test [12], the outcome was Active. Also, the “Ratio IC50” value in test [13] came out at 2.6.
Take `COc1cc2c(c(OC)c1OC)-c1ccc(OC)c(=O)cc1[C@@H](NC(C)=O)CC2` [COLCHICINE]: the IC50 in test [1] (read-out: IC50) was 2100 nM; in [2], 29 nM; in test [3] it was 30 nM; in test [4], 26 nM; in test [5], 32 nM.
For `C=C(c1ccc(OC)c(O)c1)c1cc(OC)c2c(c1)OCO2`, the 50% inhibitory concentration (IC50) in test [1] (read-out: IC50) amounted to 3400 nM; in [2], 38 nM; in [3], 32 nM; in [4], 48 nM; in test [5] it was 38 nM.
Consider `COc1ccc(/C=C\c2cc(OC)c(OC)c(OC)c2)c(O)c1O` [COMBRETASTATIN A-1], for which halving of growth in test [14] (GI50) required 16.2 nM.
